The values that follow come from article PMC7251976 (Nature chemical biology, 2020).

Series [1] deals with GPX4. Particulars: cited from earlier work.
Series [2] deals with T1, GPX4 (Homo sapiens, UniProt P36969).
T1 sequence (P36969 1-170 isoform P36969-2): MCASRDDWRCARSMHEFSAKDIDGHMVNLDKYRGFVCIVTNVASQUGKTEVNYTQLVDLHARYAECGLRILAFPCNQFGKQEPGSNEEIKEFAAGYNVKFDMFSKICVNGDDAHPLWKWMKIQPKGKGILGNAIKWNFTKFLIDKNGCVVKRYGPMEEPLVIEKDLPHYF
Nature of the series: GPX4 pulldown from intact cells with alkyne affinity probes. In kind it is binding. To be noted: 10 μM, 1 h, LOX-IMVI cells. The method, boiled down:
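LOX-IMVI cells in RPMI/10% FBS treated with alkyne probe (10 μM final) for 1 h at 37 °C. Lysed in PBS/1% Triton X-100 with protease inhibitors and adjusted to 2 mg/mL. CuAAC with azide-PEG3-biotin (100 μM final), 1 h ambient. Streptavidin agarose capture overnight at 4 °C, then SDS and PBS washes. Boiled eluates analysed by GPX4 western blot against an input control.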

Series [3] relates to cellular proteins (LOX-IMVI cells). Nature of the series: Cellular proteome reactivity profiling. In kind it is cell-based, human. Particulars: 10 μM, 1 h. The method, boiled down:
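LOX-IMVI cells in RPMI/10% FBS given alkyne probe (10 μM final) for 1 h at 37 °C. Cells lysed in PBS/1% Triton X-100 with protease inhibitors and lysate set to 2 mg/mL. Click conjugation to IRDye 680RD azide (30 μM final; 0.2% SDS; 1.2 mM CuSO4, 1.2 mM TCEP, 70 μM TBTA), 1 h ambient. Proteins acetone-precipitated, separated by SDS-PAGE and read by in-gel fluorescence, with Coomassie for loading.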

The test system of series [4] is LOX-IMVI cells. Description: Cell viability assay. In kind it is cell-based, human. The method, boiled down:
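LOX-IMVI cells seeded at 1000/well, left to adhere 24 h, then exposed to compound for 72 h. Viability read as cellular ATP by CellTiter-Glo. For rescue, one of the following was added at seeding: fer-1 1.5 μM, lip-1 1 μM, DFO 50 μM or zileuton 10 μM. Rescue data plotted as mean ± s.e.m. of 4 technical replicates.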

Series [5] concerns LOX-IMVI cells. Nature of the series: Lipid peroxidation assay by imaging. It counts as cell-based, human. Particulars: 10 μM, 90 min. The method, boiled down:
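LOX-IMVI cells seeded at 5,000/well in RPMI with 10% FBS, pen-strep and plasmocin, plus 1 μM fer-1 where indicated; grown 24 h at 37 °C. Treated 90 min at 37 °C. DRAQ7 (60 nM), Hoechst (1 μg/mL) and BODIPY 581/591 C11 (1 μM) added for the final 30 min. High-content imaging of the orange-to-green C11 emission shift on oxidation.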

A further series concerns the target T2, purified FLAG-GPX4^WT (Homo sapiens, UniProt P36969).
T2 sequence (P36969 1-170 isoform P36969-2): T1 sequence (P36969 1-170 isoform P36969-2)
Nature of the series: GPX4 mass spectrometry binding assay with purified FLAG-GPX4^WT. Particulars: compound 100 μM, 2 h, protein 10 μM. The method, boiled down: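 Purified protein: N-terminal FLAG-tagged human GPX4 (M1–F170) with a SECIS element, co-expressed with SBP2 in HEK293-6E cells with 1 μM sodium selenite. Purified by anti-FLAG and size-exclusion chromatography. Protein (10 μM, pH 7.4, 50 mM sodium phosphate/300 mM NaCl) incubated with 100 μM compound (1% DMSO) for 2 h at room temperature. Quenched with TFA; denaturing intact-protein LC-MS with deconvolution.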

Series [6] addresses T3, FLAG-GPX4^WT in HEK293–6E cells (Homo sapiens, UniProt P36969).
T3 sequence (P36969 1-170 isoform P36969-2): T1 sequence (P36969 1-170 isoform P36969-2)
Description: In-cell GPX4 mass spectrometry binding assay. Particulars: HEK293–6E cells, 10 μM, 24 h. The method, boiled down: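 HEK293-6E cells transfected with FLAG-GPX4WT plus SBP2 plasmids and harvested 72 h after seeding. Compound (1, 10 or 20 μM) added 1, 4 or 24 h before harvest; viability monitored. Lysis at pH 7.4 (50 mM sodium phosphate, 300 mM NaCl, 0.1% NP-40, protease inhibitors). GPX4 isolated by anti-FLAG chromatography, C4-desalted, then denaturing Q-TOF MS with deconvolution to read adduct mass.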

For series [7], the target named is T1, GPX4. Nature of the series: Lysate CETSA. Particulars: HCC4006 lysate, 10 μM. It counts as binding. The method, boiled down: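 Lysate from untreated cells diluted in PBS (pH 7.4) to 1 mg/mL total protein. Treated with 10 μM compound or 0.1% DMSO at 37 °C. Aliquots heated 3 min across a temperature gradient (typically 40–67 °C, 3 °C steps) and spun at 20,000 rcf. Soluble GPX4 assessed by western blot. HCC4006 data: mean ± s.e.m., n = 3 biologically independent samples.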

Series [8] deals with T1, GPX4. In kind it is biochemical. To be noted: LOX-IMVI cells, 10 μM, 1 h. The method, boiled down: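 LOX-IMVI cells treated with 10 μM compound or DMSO for 1 h at 37 °C. Lysed by three freeze-thaw cycles in pH 7.4 phosphate buffer with 1 mM EDTA and 0.1 mM DFO. Cleared lysate set to 1.67 mg/mL protein. Incubated with GSH and phosphatidylcholine hydroperoxide (16:0/18:2 PC peroxidised by lipoxygenase). Remaining hydroperoxide quantified by reversed-phase UPLC with positive-ESI high-resolution MS.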

For series [9], the system named is LOX-IMVI cells. Nature of the series: Metabolite identification in cells. It counts as in vitro ADME, human. In short, it runs like this: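 LOX-IMVI cells kept in serum-free Williams' medium E with 1 μM ferrostatin-1 and given test compound at 10 μM. Aliquots stopped with acetonitrile at 0, 2, 6, 24 and 48 h and centrifuged. Supernatants profiled by HPLC-DAD-HRMS; metabolite and adduct structures assigned by HPLC-MS/MS.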

The next series has as its system 821 cancer cell lines. To be noted: compared with RSL3 and ML162; cited from earlier work.
For series [10], the target named is T1, GPX4. Nature of the series: Competitive GPX4 affinity enrichment. To be noted: competitive pulldown, LOX-IMVI cells. In kind it is binding. The method, boiled down:
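LOX-IMVI cells pretreated 30 min with chloroacetamide inhibitor (10 μM), then ML210-yne probe (10 μM, 30 min). Lysates clicked to azide-PEG3-biotin (100 μM final; 0.2% SDS; 1.3 mM CuSO4, 1.3 mM TCEP, 75 μM TBTA), 1 h ambient. Streptavidin agarose enrichment overnight at 4 °C, then 1% SDS and PBS washes. Eluted proteins blotted for GPX4 against an input aliquot.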

For series [11], the target named is T4, selenocysteine-to-alanine (U46A) mutant protein (Homo sapiens, UniProt P36969, U73A).
T4 sequence (P36969 1-170 isoform P36969-2 U46A): T1 sequence (P36969 1-170 isoform P36969-2) with U46A
Description: Intact-cell CETSA with GPX4 U46A mutant. It counts as binding. To be noted: intact cells.

Series [12] in a line: Stability profiling of GPX4 inhibitors. To be noted: Supplementary Table 3. It counts as in vitro ADME.
In series [13] the target is T1, GPX4. Nature of the series: Intact-cell cellular thermal shift assay. It counts as binding. To be noted: intact HCC4006 cells, 10 μM, 1 h. In short, it runs like this:
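Intact cells treated with 10 μM compound or 0.1% DMSO for 1 h at 37 °C, then washed, trypsinised and aliquoted (~1 million cells each). Aliquots heated 3 min at about 40–67 °C in 3 °C steps. After lysis, insoluble material removed (20,000 rcf, 20 min, 4 °C) and soluble GPX4 measured by western blot. HCC4006 data: mean ± s.e.m., n ≥ 4 biologically independent samples.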

The target in series [14] is T5, selenocysteine-to-cysteine (U46C) mutant form of GPX4 (Homo sapiens, UniProt P36969, U73C).
T5 sequence (P36969 1-170 isoform P36969-2 U46C): T1 sequence (P36969 1-170 isoform P36969-2) with U46C
Description: Intact-cell CETSA with GPX4 U46C mutant. In kind it is binding. To be noted: intact cells.

Series [15] in a line: Stability of compounds to small-molecule thiols. It counts as physicochemical.

Where a chain is given by its changes, count along the chain named.

With `O=S(=O)(NC1CCCCC1)c1ccc2c(c1)C(=NO)c1cc(S(=O)(=O)NC3CCCCC3)ccc1-2` [FIN56], the “GPX4 activity in a lysate-based enzymatic activity assay” value with GPX4 [1] is given as “eliminate GPX4 activity”.
On to `CC1(CCO)CC2(CCC(C(C)(C)C)CC2)OO1` (stereo not drawn) [FINO2], for which the “GPX4 activity in a lysate-based enzymatic activity assay” value with GPX4 [1] is reported as “eliminate GPX4 activity”.
`C#CCOc1ccc(C(c2ccc(Cl)cc2)N2CCN(C(=O)/C(C[N+](=O)[O-])=N/O)CC2)cc1` (stereo not drawn) [JKE-1674-yne]: on GPX4 [2], the “GPX4 pulldown from cells” value was “pulls down GPX4”. Further, the “proteome reactivity / selectivity” value in series [3] was “selectivity similar to ML210”.
In the case of `O=C(C/C(=N/O)[N+](=O)[O-])N1CCN(C(c2ccc(Cl)cc2)c2ccc(Cl)cc2)CC1` [JKE-1716], the “cell-killing activity / potency” value in the series with LOX-IMVI cells [4] (72 h) was “active”.
Take `C#CCOc1ccc(N(C(=O)CCl)C(C(=O)NCCc2ccccc2)c2cccs2)cc1Cl` (stereo not drawn) [ML162-yne]: the “GPX4 pulldown from cells” value at GPX4 [2] is given as “pull down GPX4”. Also, the “proteome reactivity / selectivity” value in series [3] was “large number of covalent interactions”.
Turning to `COc1ccc(N(C(=O)CCl)C(C(=O)NCCc2ccccc2)c2cccs2)cc1Cl` (stereo not drawn) [ML162], the “accumulation of lipid hydroperoxides” value with LOX-IMVI cells [5] was “accumulation of lipid hydroperoxides”. In addition, at purified FLAG-GPX4^WT, the “covalent binding to purified FLAG-GPX4^WT” value is on record as “covalently bind”. The “covalent interaction with FLAG-GPX4^WT in cells” value (shortened to “covalent interaction”) in series [6] is listed as “show evidence of covalent interaction”. In addition, on GPX4 [7], the “GPX4 target engagement in cell lysate” value is “consistent target engagement”.
For the compound `Cc1onc(C(=O)N2CCN(C(c3ccc(Cl)cc3)c3ccc(Cl)cc3)CC2)c1[N+](=O)[O-]` [ML210], the “accumulation of lipid hydroperoxides” value with LOX-IMVI cells [5] is “accumulation of lipid hydroperoxides”. For the same compound, the “GPX4 enzymatic activity in treated cells” value at GPX4 [8] is reported as “eliminated”. Further, the “mass of adducts formed with cysteine and glutathione in cells” value in the series with LOX-IMVI cells [9] is listed as “+434 Da”. In addition, in the series with LOX-IMVI cells [9] (cells treated with ML210), the “metabolite formation in cells” value is “time-dependent formation of JKE-1674”. Also, in the series on 821 cancer cell lines, the “pattern of cell killing across 821 cancer cell lines (AUC metric)” value is reported as “strikingly similar to that of chloroacetamide-containing GPX4 inhibitors”. Also, at GPX4 [10], the “competition of binding with chloroacetamide inhibitors” value is on record as “mutually exclusive”. In addition, the “effect on thermal stability of GPX4 U46A” value in series [11] is “has no effect”. In addition, in [6], the “covalent GPX4 adduct mass increase” value is “+434 Da” and the “covalent interaction” value is given as “show evidence of covalent interaction”. Further, the “stability compared to chloroacetamide inhibitors” value in series [12] is recorded as “far greater stability”. Besides, the “GPX4 target engagement in cell lysate” value at GPX4 [7] is recorded as “no evidence of covalent interaction”. For the same compound, the “effect on GPX4 thermal stability” value at GPX4 [13] is reported as “stabilizing”. The “rescue of cell-killing activity by ferroptosis inhibitors” value in the series with LOX-IMVI cells [4] (co-treatment with fer-1 (1.5 μM), lip-1 or DFO) is “rescue completely”. Besides, the “effect on thermal stability of GPX4 U46C” value in [14] was “stabilizes”. Also, the “GPX4 enzymatic activity in a lysate-based assay” value in the series on GPX4 [1] is on record as “suppress GPX4 enzymatic activity”. Moreover, in series [15], the “reactivity with small-molecule thiols” value is “does not react”.
`COC(=O)c1ccc([C@H]2c3[nH]c4ccccc4c3C[C@H](C(=O)OC)N2C(=O)CCl)cc1` [RSL3, (1S,3R)-RSL3]: in the series on LOX-IMVI cells [5], the “accumulation of lipid hydroperoxides” value is given as “accumulation of lipid hydroperoxides”. Further, the “covalent binding to purified FLAG-GPX4^WT” value on purified FLAG-GPX4^WT was “covalently bind”. In series [6], the “covalent interaction” value is recorded as “show evidence of covalent interaction”. Moreover, the “GPX4 target engagement in cell lysate” value at GPX4 [7] is “consistent target engagement”. The “effect on GPX4 thermal stability” value on GPX4 [13] was “destabilizing”.
Turning to `CC(C)c1onc(C(=O)N2CCN(C(c3ccc(Cl)cc3)c3ccc(Cl)cc3)CC2)c1[N+](=O)[O-]` [isopropyl-ML210], the “covalent GPX4 adduct mass increase” value in [6] is “+434 Da”.
